Results: ChEMBL document CHEMBL5584325, “Discovery of novel coumarin triazolyl and phenoxyphenyl triazolyl derivatives targeting amyloid beta aggregation-mediated oxidative stress and neuroinflammation for enhanced neuroprotection” (RSC Med Chem, 2024)
Active and inactive are the calls of the source. The rule behind the calls is not given here.

Columns and labels:
[1] = target: T1, Amyloid-beta precursor protein (Homo sapiens, UniProt P05067); assay: Inhibition of amyloid beta (1 to 42) (unknown origin) aggregation at 100 uM incubated for 48 hrs by ThioflavinT staining based fluorescence assay relative to control
T1 sequence (P05067 whole entry): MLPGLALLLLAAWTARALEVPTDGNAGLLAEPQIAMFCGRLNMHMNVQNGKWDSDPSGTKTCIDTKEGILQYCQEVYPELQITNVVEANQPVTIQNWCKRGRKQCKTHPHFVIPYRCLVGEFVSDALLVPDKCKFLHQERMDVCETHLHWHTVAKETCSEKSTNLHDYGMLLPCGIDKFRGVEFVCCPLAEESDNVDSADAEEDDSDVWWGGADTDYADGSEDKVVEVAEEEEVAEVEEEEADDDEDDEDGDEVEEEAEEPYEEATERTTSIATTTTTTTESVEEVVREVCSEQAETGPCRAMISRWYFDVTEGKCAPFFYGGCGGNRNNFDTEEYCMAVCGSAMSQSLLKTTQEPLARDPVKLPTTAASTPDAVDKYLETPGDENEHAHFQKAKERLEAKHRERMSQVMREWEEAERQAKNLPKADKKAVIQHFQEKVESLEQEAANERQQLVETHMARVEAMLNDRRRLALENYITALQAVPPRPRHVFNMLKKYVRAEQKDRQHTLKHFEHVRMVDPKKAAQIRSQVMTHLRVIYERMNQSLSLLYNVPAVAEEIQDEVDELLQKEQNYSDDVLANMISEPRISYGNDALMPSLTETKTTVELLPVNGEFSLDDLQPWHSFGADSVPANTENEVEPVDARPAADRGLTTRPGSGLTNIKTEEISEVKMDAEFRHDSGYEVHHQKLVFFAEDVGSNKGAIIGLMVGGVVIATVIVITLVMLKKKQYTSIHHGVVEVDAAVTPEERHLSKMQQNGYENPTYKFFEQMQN
Procedure, shortened: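 Compound in DMSO (1 μl of a 1 mM solution) mixed with 9 μl of 25 μM Aβ1–42 in Tris pH 7.4. Incubated 48 h at 37 °C without agitation, then 200 μl of 5 μM ThT added. Fluorescence read at ex 446/em 500 nm; % inhibition vs DMSO control, solvent blank subtracted.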

[2] = Octanol/water partition coefficient, log P of the compound incubated for 2 hrs under shaking condition by HPLC analysis; format: physicochemical
Procedure, shortened: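 Shake-flask log P: 10 mM stock (DMSO, or octanol for highly lipophilic compounds) partitioned between mutually saturated octanol and water at three phase ratios. Shaken 2 h at 25 ± 1 °C, phases separated, each phase quantified by C18 HPLC-UV. Mobile phase 0.1% formic acid:methanol 40:60; log P averaged over the three ratios.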

[3] = target: T1, Amyloid-beta precursor protein; assay: Inhibition of amyloid beta (1 to 42) (unknown origin) aggregation incubated for 48 hrs by ThioflavinT staining based fluorescence assay
[4] = tested on: BV-2; assay: Cytotoxicity against mouse BV-2 cells assessed as reduction in cell viability at 10 to 200 uM measured after 24 hrs by MTT assay; format: toxicity, cell-based; details: bv-2, 24 h, dose 10-200 µM
Procedure, shortened: (§1)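 BV-2 microglia grown in DMEM with 10% FBS, HEPES and Glutamax at 37 °C, 5% CO2, seeded overnight at 1 × 10^4 cells/well. Compound alone at 0–200 μM (range extended lower where needed) for 24 h. MTT 2 h at 37 °C, formazan dissolved in DMSO, A570 read. Used to pick non-toxic concentrations.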

[5] = tested on: BV-2; assay: Cytotoxicity against mouse BV-2 cells assessed as reduction in cell viability at 20 uM measured after 24 hrs by MTT assay; format: toxicity, cell-based; details: bv-2, 24 h; procedure, shortened: as §1
[6] = tested on: BV-2; assay: Neuroprotective activity in amyloid beta (1 to 42)-induced cytotoxicity in mouse BV-2 cells assessed as cell viability at 20 uM measured after 24 hrs by MTT assay (reference value: 54.96 +/- 1.12%); format: functional; details: read-out: Activity
[7] = tested on: BV-2; assay: Neuroprotective activity in amyloid beta (1 to 42)-induced morphological changes in mouse BV-2 cells at 20 uM; format: functional, cell-based
[8] = tested on: BV-2; assay: Cytotoxicity against mouse BV-2 cells assessed as reduction in cell viability at 2.5 uM measured after 24 hrs by MTT assay; format: toxicity, cell-based; details: bv-2, 24 h; procedure, shortened: as §1
[9] = tested on: BV-2; assay: Neuroprotective activity in amyloid beta (1 to 42)-induced cytotoxicity in mouse BV-2 cells assessed as cell viability at 2.5 uM measured after 24 hrs by MTT assay (reference value: 54.96 +/- 1.12%); format: functional; details: read-out: Activity
[10] = Induction of ROS generation in mouse BV-2 cells at 2.5 uM measured after 24 hrs by DCFH-DA staining based fluorescence assay; format: toxicity, cell-based; details: bv-2, 24 h
Procedure, shortened: (§2)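 BV-2 cells seeded overnight at 1 × 10^4/well, compound alone (no Aβ). Cells loaded with 20 μM (final) DCFH-DA for 30 min at 37 °C, washed, then given conditioned medium for 24 h. Fluorescence read at ex […] nm. Expressed as % of control; n = 3 in triplicate, one-way ANOVA with LSD.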

[11] = tested on: BV-2; assay: Neuroprotective activity in amyloid beta (1 to 42)-induced oxidative stress in mouse BV-2 cells assessed as intracellular ROS level at 2.5 uM measured after 24 hrs by DCFH-DA staining based fluorescence assay (reference value: 150.91 +/- 0.49%); format: functional
[12] = tested on: BV-2; assay: Neuroprotective activity in amyloid beta (1 to 42)-induced inflammation in mouse BV-2 cells assessed as TNFalpha mRNA expression at 2.5 uM measured after 24 hrs by SYBR green staining based qRT-PCR analysis (reference value: 1.73 +/- 0.22%); format: functional
[13] = tested on: BV-2; assay: Neuroprotective activity in amyloid beta (1 to 42)-induced inflammation in mouse BV-2 cells assessed as IL-1beta mRNA expression at 2.5 uM measured after 24 hrs by SYBR green staining based qRT-PCR analysis (reference value: 1.53 +/- 0.13%); format: functional
[14] = tested on: BV-2; assay: Neuroprotective activity in amyloid beta (1 to 42)-induced inflammation in mouse BV-2 cells assessed as change in IL-6 mRNA expression at 2.5 uM measured after 24 hrs by SYBR green staining based qRT-PCR analysis; format: functional, cell-based
[15] = target: T1, Amyloid-beta precursor protein; assay: Inhibition of amyloid beta (1 to 42) aggregation in mouse BV-2 cells exposed to amyloid-beta (1 to 42) (unknown origin) at 2.5 uM measured after 24 to 48 hrs by thioflavin T staining based fluorescence assay; format: cell-based; details: time 24-48 hrs
[16] = tested on: BV-2; assay: Neuroprotective activity in amyloid beta (1 to 42)-induced morphological changes in mouse BV-2 cells assessed as appearance of healthy cells at 2.5 uM; format: functional, cell-based
[17] = tested on: SH-SY5Y; assay: Neuroprotective activity against human SH-SY5Y cells co-cultured with 2.5 uM compound pretreated BV-2 cells exposed to amyloid beta (1 to 42) assessed as cell viability measured after 24 hrs by MTT assay (reference value: 80.62 +/- 0.86%); format: functional; details: read-out: Activity
[18] = target: T1, Amyloid-beta precursor protein; assay: Inhibition of amyloid beta (1 to 42) (unknown origin) aggregation assessed as reduction in amyloid beta fibril formation at 2.5 uM measured after 48 hrs by transmission electron microscopy
[19] = target: T1, Amyloid-beta precursor protein; assay: Inhibition of amyloid beta (1 to 42) (unknown origin) aggregation assessed as appearance of collapsed amyloid beta fibrils at 2.5 uM measured after 48 hrs by transmission electron microscopy
[20] = tested on: BV-2; assay: Cytotoxicity against mouse BV-2 cells assessed as reduction in cell viability at 40 uM measured after 24 hrs by MTT assay; format: toxicity, cell-based; details: bv-2, 24 h; procedure, shortened: as §1
[21] = tested on: BV-2; assay: Neuroprotective activity in amyloid beta (1 to 42)-induced cytotoxicity in mouse BV-2 cells assessed as cell viability at 40 uM measured after 24 hrs by MTT assay (reference value: 54.96 +/- 1.12%); format: functional; details: read-out: Activity
[22] = Induction of ROS generation in mouse BV-2 cells at 40 uM measured after 24 hrs by DCFH-DA staining based fluorescence assay; format: toxicity, cell-based; details: bv-2, 24 h; procedure, shortened: as §2
[23] = tested on: BV-2; assay: Neuroprotective activity in amyloid beta (1 to 42)-induced oxidative stress in mouse BV-2 cells assessed as intracellular ROS level at 40 uM measured after 24 hrs by DCFH-DA staining based fluorescence assay (reference value: 150.91 +/- 0.49%); format: functional
[24] = tested on: BV-2; assay: Neuroprotective activity in amyloid beta (1 to 42)-induced inflammation in mouse BV-2 cells assessed as TNFalpha mRNA expression at 40 uM measured after 24 hrs by SYBR green staining based qRT-PCR analysis (reference value: 1.73 +/- 0.22%); format: functional
[25] = tested on: BV-2; assay: Neuroprotective activity in amyloid beta (1 to 42)-induced inflammation in mouse BV-2 cells assessed as IL-1beta mRNA expression at 40 uM measured after 24 hrs by SYBR green staining based qRT-PCR analysis (reference value: 1.53 +/- 0.13%); format: functional
[26] = tested on: BV-2; assay: Neuroprotective activity in amyloid beta (1 to 42)-induced inflammation in mouse BV-2 cells assessed as […] in IL-6 mRNA expression at 40 uM measured after 24 hrs by SYBR green staining based qRT-PCR analysis relative to control; format: functional
[27] = target: T1, Amyloid-beta precursor protein; assay: Inhibition of amyloid beta (1 to 42) aggregation in mouse BV-2 cells exposed to amyloid-beta (1 to 42) (unknown origin) at 40 uM measured after 24 to 48 hrs by thioflavin T staining based fluorescence assay; format: cell-based; details: time 24-48 hrs
[28] = tested on: SH-SY5Y; assay: Neuroprotective activity against human SH-SY5Y cells co-cultured with 40 uM compound pretreated BV-2 cells exposed to amyloid beta (1 to 42) assessed as cell viability measured after 24 hrs by MTT assay (reference value: 80.62 +/- 0.86%); format: functional; details: read-out: Activity
[29] = tested on: BV-2; assay: Cytotoxicity against mouse BV-2 cells assessed as reduction in cell viability at 150 uM measured after 24 hrs by MTT assay; format: toxicity, cell-based; details: bv-2, 24 h; procedure, shortened: as §1
[30] = tested on: BV-2; assay: Neuroprotective activity in amyloid beta (1 to 42)-induced cytotoxicity in mouse BV-2 cells assessed as cell viability at 150 uM measured after 24 hrs by MTT assay (reference value: 54.96 +/- 1.12%); format: functional; details: read-out: Activity

SMILES	inhibition [1] [%]	logP at 2 h [2]	IC50 [3] [µM]	other results
O=C(OCc1cn(-c2ccc(Oc3ccccc3)cc2)nn1)c1ccccc1O	< 50	5.18		
O=C(NCc1cn(-c2ccc(Oc3ccccc3)cc2)nn1)c1ccccc1O	< 50			logP ([2]; 2 h): Not Determined(Insoluble)
COc1cc(C(=O)NCc2cn(-c3ccc(Oc4ccccc4)cc3)nn2)ccc1O	> 50	4.26	1.15	Activity [5]: Non-Toxic; viability at 20 µM [6]: 34.5%; Activity [7]: Active
O=C(OCc1cn(-c2ccc(Oc3ccccc3)cc2)nn1)c1ccccc1	> 50	5.19	4.73	Activity [5]: Non-Toxic; viability at 20 µM [6]: 54.1%
COc1cc(/C=C/C(=O)CC(=O)/C=C/c2ccc(O)c(OC)c2)ccc1O	> 50			
O=C(Cc1ccccc1[N+](=O)[O-])NCc1cn(-c2ccc(Oc3ccccc3)cc2)nn1	> 50	3.76	69.2	
COc1cc(/C=C/C(=O)NCc2cn(-c3ccc(Oc4ccccc4)cc3)nn2)ccc1O	> 50	4.44	0.04	Activity [20]: Non-Toxic; viability at 40 µM [21]: 60.8%; Activity [22]: Non-Toxic; Activity [23]: 137.18%; Activity [25]: 0.05%; Activity [26]: 2.04%; inhibition [27]: Active; viability at 40 µM [28]: 87.2%
O=C(Cc1ccccc1[N+](=O)[O-])NCc1cn(-c2cc3ccccc3oc2=O)nn1	> 50	1.9	11.6	
O=C(NCc1cn(-c2cc3ccccc3oc2=O)nn1)c1ccccc1	< 50	2.25		
O=C(Cc1ccccc1[N+](=O)[O-])OCc1cn(-c2ccc(Oc3ccccc3)cc2)nn1	> 50	4.29	36.7	
O=C(NCc1cn(-c2ccc(Oc3ccccc3)cc2)nn1)c1ccccc1	< 50	4.21		Activity [29]: Non-Toxic; viability at 150 µM [30]: 31.6%

More lines, main results first:

inhibition [1] [%]	logP at 2 h [2]	IC50 [3] [µM]	SMILES	other results
< 50	2.65		O=C(OCc1cn(-c2cc3ccccc3oc2=O)nn1)c1ccccc1O	
< 50	2.02		O=C(NCc1cn(-c2cc3ccccc3oc2=O)nn1)c1ccccc1O	
> 50	4.47	0.003	COc1cc(C(=O)OCc2cn(-c3ccc(Oc4ccccc4)cc3)nn2)ccc1O	Activity [4]: Toxic
< 50	2.61		COc1cc(C(=O)OCc2cn(-c3cc4ccccc4oc3=O)nn2)ccc1O	
> 50	2.41	17.7	O=C(Cc1ccccc1[N+](=O)[O-])OCc1cn(-c2cc3ccccc3oc2=O)nn1	
> 50	2.64	0.008	COc1cc(/C=C/C(=O)OCc2cn(-c3cc4ccccc4oc3=O)nn2)ccc1O	Activity [8]: Non-Toxic; viability at 2.5 µM [9]: 71.3%; Activity [10]: Non-Toxic; Activity [11]: 107.04%; Activity [12]: 1.09%; Activity [13]: 0.71%; Activity [14]: inactive; inhibition [15]: Active; Activity [16]: Active; viability at 2.5 µM [17]: 91.5%; inhibition [18]: Active; inhibition [19]: Active
< 50	2.65		COc1cc(/C=C/C(=O)NCc2cn(-c3cc4ccccc4oc3=O)nn2)ccc1O	Activity [20]: Non-Toxic; viability at 40 µM [21]: 75.4%; Activity [22]: Non-Toxic; Activity [23]: 76.83%; Activity [24]: 0.64%; Activity [25]: 0.47%; Activity [26]: inactive; inhibition [27]: Active; viability at 40 µM [28]: 88.3%
< 50	1.95		COc1cc(C(=O)NCc2cn(-c3cc4ccccc4oc3=O)nn2)ccc1O	
< 50	2.38		O=C(OCc1cn(-c2cc3ccccc3oc2=O)nn1)c1ccccc1	
